In ChEMBL document CHEMBL3112425, “Design, synthesis, and structure-activity relationship studies of a potent PACE4 inhibitor” (J Med Chem, 2014):

Legend:
[1] = Half life in CD-1 mouse plasma at 0.5 ug/uL by RP-HPLC analysis; assay type: ADME, cell-free
How it was run: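 Peptides at 0.5 μg/μL were incubated at 37 °C in heparinized plasma pooled from mixed-sex CD1 mice. At each time point the reaction was stopped with 1 M guanidinium-HCl, then acetonitrile, and proteins were spun out. Supernatant peptide AUC (RP-HPLC) was compared with non-incubated samples. Half-life came from a one-phase decay fit. Run ≥3 times, duplicate per time point.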

PC-3 [2] = test: Cytotoxicity against human PC3 cells up to 350 uM after 72 hrs by MTT assay; assay type: functional
How it was run: (§1)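 Prostate cancer cells were kept in RPMI 1640 at 37 °C, 5% CO2, with 5% FBS for DU145 and 10% FBS for LNCaP and PC3. After 24 h, medium was changed and peptides added at various concentrations, up to 350 μM. Viability was read by MTT after 72 h treatment. IC50 from dose–response curves, triplicate, mean ± SEM.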

Plasma = test: Drug degradation in CD-1 mouse plasma at 0.5 ug/uL after 30 mins by MALDI-TOF MS analysis; assay type: ADME, cell-free; conditions: 0.5 h
How it was run: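 For fragment mapping, 100 μg peptide was incubated in murine plasma at 37 °C. At each time point, plasma samples were quenched with 3% TFA. Proteins were precipitated with 2 volumes acetonitrile and centrifuged at 17 000g. Supernatants were analyzed by MALDI-TOF MS for C-terminally truncated fragments.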

[3] = Acute toxicity in human DU145 cells assessed as cell death/lysis at 100 uM after 4 hrs by LDH assay; assay type: cell-based, DU-145; conditions: read-out: INH
How it was run: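 DU145 cells (RPMI 1640, 5% FBS, 37 °C, 5% CO2) plated; 24 h later peptides added at 100 μM. After 4 h, release of lactate dehydrogenase into the medium was quantified enzymatically with a commercial LDH cytotoxicity kit as the measure of acute membrane damage/lysis.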

DU-145 [4] = test: Cellular uptake in human DU145 cells after 1 hr by propidium iodide staining-based FACS analysis; assay type: ADME, cell-based; conditions: du-145, 1 h
How it was run: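 FITC-βAla-labelled peptides at 10 μM were given to DU145 cells for 1 h in serum-free RPMI. Cells were collected, then washed twice with 0.05% trypsin (5 min, 37 °C) to strip membrane-bound peptide. Propidium iodide (10 μg/mL, 2 min) excluded damaged cells. FACS read 10 000 events/sample as geometric mean fluorescence, against untreated-cell autofluorescence.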

[5] = target: T1, Proprotein convertase subtilisin/kexin type 6 (Homo sapiens, UniProt P29122); test: Inhibition of human recombinant PACE4 expressed in drosophila schneider 2 cells using pyroGlu-Arg-Thr-Lys-Arg-AMC as substrate after 1 hr
T1 sequence (P29122 whole entry): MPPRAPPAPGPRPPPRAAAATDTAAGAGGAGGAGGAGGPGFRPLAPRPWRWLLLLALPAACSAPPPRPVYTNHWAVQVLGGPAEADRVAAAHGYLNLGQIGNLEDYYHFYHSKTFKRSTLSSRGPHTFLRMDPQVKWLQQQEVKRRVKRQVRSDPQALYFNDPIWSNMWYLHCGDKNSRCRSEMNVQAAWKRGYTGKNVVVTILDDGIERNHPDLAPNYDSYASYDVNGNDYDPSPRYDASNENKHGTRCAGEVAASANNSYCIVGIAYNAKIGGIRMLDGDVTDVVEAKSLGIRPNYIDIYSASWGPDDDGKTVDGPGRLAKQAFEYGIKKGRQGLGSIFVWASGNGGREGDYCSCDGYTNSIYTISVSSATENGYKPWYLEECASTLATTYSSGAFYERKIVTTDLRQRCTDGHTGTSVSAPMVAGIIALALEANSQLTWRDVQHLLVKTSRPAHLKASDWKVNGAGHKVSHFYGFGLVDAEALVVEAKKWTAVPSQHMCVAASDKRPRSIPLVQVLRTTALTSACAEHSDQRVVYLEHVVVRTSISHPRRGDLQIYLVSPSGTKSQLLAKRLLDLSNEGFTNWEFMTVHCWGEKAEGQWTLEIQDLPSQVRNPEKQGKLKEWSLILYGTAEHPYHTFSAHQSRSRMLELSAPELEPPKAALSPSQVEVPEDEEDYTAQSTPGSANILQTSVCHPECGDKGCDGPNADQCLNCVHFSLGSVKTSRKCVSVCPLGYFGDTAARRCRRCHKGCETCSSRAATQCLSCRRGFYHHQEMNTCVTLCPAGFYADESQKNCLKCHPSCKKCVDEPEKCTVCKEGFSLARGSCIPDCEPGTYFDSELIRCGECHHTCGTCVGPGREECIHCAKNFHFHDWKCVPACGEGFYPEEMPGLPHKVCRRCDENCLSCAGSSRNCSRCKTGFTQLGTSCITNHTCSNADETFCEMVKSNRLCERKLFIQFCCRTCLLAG
How it was run: (§2)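 Human enzymes were expressed in Drosophila S2 cells and purified. Fluorogenic pyroGlu-RTKR-AMC was used at fixed concentration with varied inhibitor, 37 °C over 1 h. Buffers: furin, 100 mM Hepes pH 7.5, 1 mM CaCl2, 1 mM β-mercaptoethanol, 1.8 mg/mL BSA; PACE4 and PC7, 20 mM Bis-Tris pH 6.5, 1 mM CaCl2, 1.8 mg/mL BSA; PC2, same buffer at pH 5.7. Ki from IC50 (Cheng–Prusoff), or apparent Ki (Morrison) for tight binders. Triplicate, mean ± SD.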

PC-3 [6] = test: Cytotoxicity against human PC3 cells after 72 hrs by MTT assay; assay type: functional, cell-based; conditions: PC-3, 72 h; how it was run: as §1
LNCaP = test: Cytotoxicity against human LNCAP cells after 72 hrs by MTT assay; assay type: functional, cell-based; how it was run: as §1
DU-145 [7] = test: Cytotoxicity against human DU145 cells after 72 hrs by MTT assay; assay type: functional, cell-based; conditions: DU-145, 72 h; how it was run: as §1
Furin = Furin (Homo sapiens, UniProt P09958); test: Inhibition of human recombinant furin expressed in drosophila schneider 2 cells using pyroGlu-Arg-Thr-Lys-Arg-AMC as substrate after 1 hr; how it was run: as §2
Chain of Furin (P09958 whole entry): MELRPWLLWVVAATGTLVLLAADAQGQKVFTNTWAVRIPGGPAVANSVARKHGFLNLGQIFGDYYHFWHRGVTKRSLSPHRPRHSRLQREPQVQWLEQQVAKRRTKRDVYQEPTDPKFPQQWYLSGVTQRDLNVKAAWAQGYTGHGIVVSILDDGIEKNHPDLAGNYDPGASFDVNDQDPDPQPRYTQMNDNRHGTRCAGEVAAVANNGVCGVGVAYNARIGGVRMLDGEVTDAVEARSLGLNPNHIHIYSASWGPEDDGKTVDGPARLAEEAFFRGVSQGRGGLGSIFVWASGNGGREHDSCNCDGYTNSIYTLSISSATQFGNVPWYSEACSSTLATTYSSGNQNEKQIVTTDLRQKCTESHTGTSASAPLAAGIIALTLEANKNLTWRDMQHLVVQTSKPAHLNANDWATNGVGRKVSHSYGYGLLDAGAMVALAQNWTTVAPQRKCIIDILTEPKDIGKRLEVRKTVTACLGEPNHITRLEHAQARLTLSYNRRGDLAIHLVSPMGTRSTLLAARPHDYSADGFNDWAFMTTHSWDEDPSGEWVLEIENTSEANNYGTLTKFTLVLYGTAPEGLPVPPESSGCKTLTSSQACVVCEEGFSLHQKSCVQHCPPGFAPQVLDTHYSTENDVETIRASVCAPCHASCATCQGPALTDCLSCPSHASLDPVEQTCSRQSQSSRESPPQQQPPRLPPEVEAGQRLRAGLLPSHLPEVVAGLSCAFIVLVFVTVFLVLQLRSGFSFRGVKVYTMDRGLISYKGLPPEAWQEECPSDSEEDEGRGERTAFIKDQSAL

Row | SMILES | half-life at 0.5 ug/uL [1] | inhibition (INH) (PC-3 [2]) | Stability (Plasma) | cytotoxicity at 4 h, 100 µM [3] | Drug uptake (DU-145 [4]) | Ki [5] | IC50 (PC-3 [6]) | IC50 (LNCaP) | IC50 (DU-145 [7]) | Ki (Furin)
1 | CC(=O)N[C@@H](CC(C)C)C(=O)N[C@@H](CC(C)C)C(=O)N[C@@H](CC(C)C)C(=O)N[C@@H](CC(C)C)C(=O)N[C@@H](CCCNC(=N)N)C(=O)N[C@H](C(=O)N[C@@H](CCCCN)C(=O)N[C@@H](CCCNC(=N)N)C(N)=O)C(C)C | 5.1 h | <50% | Unstable | < 5% | Active | 0.02 µM |  |  |  | 
2 | CC(=O)N[C@H](CC(C)C)C(=O)N[C@@H](CC(C)C)C(=O)N[C@@H](CC(C)C)C(=O)N[C@@H](CC(C)C)C(=O)N[C@@H](CCCN=C(N)N)C(=O)N[C@H](C(=O)N[C@@H](CCCCN)C(=O)N[C@@H](CCCN=C(N)N)C(N)=O)C(C)C | 8.6 h |  | Unstable | < 5% | Active | 0.024 µM | 190 µM | 150 µM | 70 µM | 0.76 µM
3 | CCCC[C@H](NC(C)=O)C(=O)N[C@@H](CC(C)C)C(=O)N[C@@H](CC(C)C)C(=O)N[C@@H](CC(C)C)C(=O)N[C@@H](CCCNC(=N)N)C(=O)N[C@H](C(=O)N[C@@H](CCCCN)C(=O)N[C@@H](CCCNC(=N)N)C(N)=O)C(C)C |  | <50% |  | < 5% |  | 0.021 µM |  | 180 µM | 150 µM | 0.65 µM
4 | CCCC[C@H](NC(C)=O)C(=O)N[C@@H](CC(C)C)C(=O)N[C@@H](CC(C)C)C(=O)N[C@@H](CCCC)C(=O)N[C@@H](CCCNC(=N)N)C(=O)N[C@H](C(=O)N[C@@H](CCCCN)C(=O)N[C@@H](CCCNC(=N)N)C(N)=O)C(C)C |  | <50% | Unstable | < 5% |  | 0.014 µM |  | 90 µM | 40 µM | 0.68 µM
